According to ChEMBL document CHEMBL1125740, “Heterocyclic quinones. 17. A new in vivo active antineoplastic drug: 6,7-bis(1-aziridinyl)-4-[[3-(N,N-dimethylamino)propyl]amino]-5,8- quinazolinedione” (J Med Chem, 1991):
Several values for one entry are separate records, joined by “and”; a condition that tells them apart may be missing. Equal values may be shown once.

How the values were obtained:
[1] = tested on: P388; experiment: Compound was evaluated in vivo for antitumor activity after intraperitoneal administration against P388/L-PAM(14) for tumor free survivors at an optimal dose of 0.5 mg/kg/injection at 1,4,7,11 day schedule on day 60; format: functional, Mus musculus
[2] = tested on: P388; experiment: Compound was evaluated in vivo for antitumor activity after intraperitoneal administration against P388/L-PAM(14) for median day of death at an optimal dose of 0.4 mg/kg/injection at 1,2,3,4 day schedule.; format: functional, Mus musculus
[3] = tested on: B16; experiment: Compound was evaluated in vivo for antitumor activity against B16 melanoma after injecting the compound intravenously for total dose.; format: functional, Mus musculus
Procedure, shortened: (§1)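 30-60 mg tumor fragments implanted sc by trocar on day 0 into C57Bl/6-derived hosts (B16) or C3H/He-derived hosts (16/C). Drug given iv on days 6, 9 and 13 (B16) or 6, 9 and 12 (16/C), 10 mice per group. Tumors measured by caliper. T/C % taken from median tumor burden of treated vs control groups on day 15 (B16) or day 14 (16/C). Body weight change per mouse recorded at nadir.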

[4] = tested on: P388; experiment: Compound was evaluated in vivo for antitumor activity after intraperitoneal administration against P388 (1313) for total dose at an optimal dose of 0.5 mg/kg/injection; format: functional, Mus musculus
[5] = Compound was evaluated in vivo for antitumor activity against Lewis Lung cercinoma after injecting the compound intravenously for change in body weight.; format: functional, Mus musculus
Procedure, shortened: (§2)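 Lewis lung carcinoma: 10^6 cells implanted im into C57Bl/6-derived hosts. Drug given iv on days 5, 9 and 13, 10 mice per group. Median tumor burden and weight nadir recorded. Survivors were killed on day 19, and their lungs were fixed in Fekete solution so that macroscopic metastases could be counted.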

[6] = tested on: P388; experiment: Compound was evaluated in vivo for antitumor activity after intraperitoneal administration against P388/L-PAM(14) for tumor free survivors at an optimal dose of 1 mg/kg/injection; format: functional, Mus musculus
[7] = Compound was evaluated in vivo for antitumor activity against Lewis Lung cercinoma after injecting the compound intravenously for total dose.; format: functional, Mus musculus; procedure, shortened: as §2
[8] = tested on: L1210; experiment: Compound was evaluated in vivo for antitumor activity after intraperitoneal administration against L1210(935)for change in body weight at an optimal dose of 1 mg/kg/injection at 1 day schedule.; format: functional, Mus musculus
Procedure, shortened: (§3)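 L1210 leukemia, maintained in DBA/2 mice, was given ip as 10⁵ cells on day 0 to F1 hybrid or strain-of-origin mice over 18 g, in groups of 8. Dosing was ip from day 1, and mortality was checked daily. Median day of death counts dying mice only. %ILS = 100×(treated − control median day of death)/control median. Tumor-free survivors were counted on day 60. Weight change is g/mouse at nadir.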

[9] = tested on: P388; experiment: Compound was evaluated in vivo for antitumor activity after intraperitoneal administration against P388 (1313) for tumor free survivors at an optimal dose of 0.2 mg/kg/injection; format: functional, Mus musculus
[10] = tested on: B16; experiment: Compound was evaluated in vivo for antitumor activity against B16 melanoma after injecting the compound intravenously for total dose; format: functional, Mus musculus
[11] = tested on: P388; experiment: Compound was evaluated in vivo for antitumor activity after intraperitoneal administration against P388 (1303) for % increase in life span at an optimal dose of 0.75 mg/kg/injection; format: functional; conditions: Mus musculus, P388, ip
[12] = tested on: L1210; experiment: Compound was evaluated in vivo for antitumor activity after intraperitoneal administration against L1210(935)for % increase in life span at an optimal dose of 0.25 mg/kg/injection at 1,4,7,11day schedule.; format: functional; conditions: Mus musculus, L1210, ip; procedure, shortened: as §3
[13] = tested on: L1210; experiment: Compound was evaluated in vivo for antitumor activity after intraperitoneal administration against L1210(935) for mortality range at an optimal dose of 1 mg/kg/injection at 1 day schedule.; format: functional, Mus musculus; procedure, shortened: as §3
[14] = tested on: L1210; experiment: Compound was evaluated in vivo for antitumor activity after intraperitoneal administration against L1210(935) for median day of death at an optimal dose of 0.5 mg/kg/injection at 1 day schedule.; format: functional, Mus musculus; procedure, shortened: as §3
[15] = tested on: P388; experiment: Compound was evaluated in vivo for antitumor activity after intraperitoneal administration against P388/L-PAM(14) for median day of death at an optimal dose of 0.1 mg/kg/injection at 1,2,3,4 day schedule.; format: functional, Mus musculus
[16] = tested on: L1210; experiment: Compound was evaluated in vivo for antitumor activity after intraperitoneal administration against L1210(935) for mortality range at an optimal dose of 0.5 mg/kg/injection at 1,4,7,11day schedule.; format: functional, Mus musculus; procedure, shortened: as §3
[17] = tested on: P388; experiment: Compound was evaluated in vivo for antitumor activity after intraperitoneal administration against P388 (1313) for % increase in life span at an optimal dose of 0.2 mg/kg/injection; format: functional; conditions: Mus musculus, P388, ip
[18] = tested on: P388; experiment: Compound was evaluated in vivo for antitumor activity after intraperitoneal administration against P388/L-PAM(14) for % increase in life span at an optimal dose of 0.2 mg/kg/injection at 1,2,3,4 day schedule.; format: functional; conditions: Mus musculus, P388, ip
[19] = Compound was evaluated in vivo for antitumor activity against Glasgow osteogenic sarcoma after injecting the compound intravenously for percent T/C (value in parentheses indicates the day of evaluation); format: functional, Mus musculus
[20] = Compound was evaluated in vivo for antitumor activity against colon adenocarcinoma 38 after injecting the compound intravenously for total dose.; format: functional, Mus musculus
[21] = tested on: L1210; experiment: Compound was evaluated in vivo for antitumor activity after intraperitoneal administration against L1210(935) for total dose at an optimal dose of 0.25 mg/kg/injection at 1,4,7,11day schedule.; format: functional, Mus musculus; procedure, shortened: as §3
[22] = tested on: P388; experiment: Compound was evaluated in vivo for antitumor activity after intraperitoneal administration against P388 (1313) for median day of death at an optimal dose of 0.2 mg/kg/injection; format: functional, Mus musculus
[23] = tested on: P388; experiment: Compound was evaluated in vivo for antitumor activity after intraperitoneal administration against P388/L-PAM(14) for % increase in life span at an optimal dose of 0.5 mg/kg/injection at one day schedule.; format: functional; conditions: Mus musculus, P388, ip, 24 h
[24] = tested on: M5076; experiment: Compound was evaluated in vivo for antitumor activity against M5076 after injecting the compound intravenously for optimal dose; format: functional, Mus musculus
[25] = Compound was evaluated in vivo for antitumor activity against mammary adenocarcinoma 16/C after injecting the compound intravenously for total dose.; format: functional, Mus musculus; procedure, shortened: as §1
[26] = Compound was evaluated in vivo for antitumor activity against Glasgow osteogenic sarcoma after injecting the compound intravenously for median tumor burden; format: functional, Mus musculus
Procedure, shortened: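 Glasgow osteogenic sarcoma in C57Bl/6-derived hosts: 30-60 mg fragments implanted sc by trocar on day 0. Drug given iv on days 3, 6 and 9, 7 mice per group. Tumors measured by caliper. Median tumor burden recorded on day 10. Body weight change per mouse recorded at nadir. Toxicity-related deaths counted.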

[27] = tested on: L1210; experiment: Compound was evaluated in vivo for antitumor activity after intraperitoneal administration against L1210(935)for change in body weight at an optimal dose of 0.1 mg/kg/injection at 1-4 day schedule.; format: functional, Mus musculus; procedure, shortened: as §3
[28] = Compound was evaluated in vivo for antitumor activity against Lewis Lung cercinoma after injecting the compound intravenously for toxicity related death.; format: functional, Mus musculus; procedure, shortened: as §2
[29] = tested on: L1210; experiment: Compound was evaluated in vivo for antitumor activity after intraperitoneal administration against L1210(935) for median day of death at an optimal dose of 0.4 mg/kg/injection at 1-4 day schedule.; format: functional, Mus musculus; procedure, shortened: as §3
[30] = tested on: L1210; experiment: Compound was evaluated in vivo for antitumor activity after intraperitoneal administration against L1210(935)for % increase in life span at an optimal dose of 0.5 mg/kg/injection at 1 day schedule.; format: functional; conditions: Mus musculus, L1210, ip, 24 h; procedure, shortened: as §3
[31] = tested on: P388; experiment: Compound was evaluated in vivo for antitumor activity after intraperitoneal administration against P388/L-PAM(14) for mortality range at an optimal dose of 0.5 mg/kg/injection at 1,4,7,11 day schedule.; format: functional, Mus musculus

CN(C)CCCNc1ncnc2c1C(=O)C(N1CC1)=C(N1CC1)C2=O
Survivors [1]: 0 | Median day of death [2]: 20 | Total dose [3]: 0.6 mg/kg | Optimal dose [4]: 2 mg/kg | Change in body weight [5]: 0.6 g mouse-1 and 1.1 g mouse-1 | Survivors [6]: 0 | Total dose [7]: 1.2 mg/kg and 0.6 mg/kg | Change in body weight [8]: 0.6 g mouse-1 | Survivors [9]: 0 | Total dose [10]: 1.2 mg/kg | ILS at 0.75 mg/kg [11]: 68% | ILS at 0.25 mg/kg [12]: 18% | Mortality [13]: 16 days | Median day of death [14]: 14 | Median day of death [15]: 14 | Mortality [16]: 18 days | ILS at 0.2 mg/kg [17]: 62% | ILS at 0.2 mg/kg [18]: 36% | T/C [19]: 0% | Total dose [20]: 0.5 mg/kg | Total dose [21]: 1 mg/kg | Median day of death [22]: 19.5 | ILS at 0.5 mg/kg [23]: 28% | Optimal dose [24]: 1 mg/kg | Total dose [25]: 1.2 mg/kg and 0.6 mg/kg | Tumor burden [26]: 40 mg | Change in body weight [27]: 0.4 g mouse-1 | Toxicity [28]: 0 | Median day of death [29]: 14 | ILS at 0.5 mg/kg [30]: 27% | Mortality [31]: 32 days
